Activity calls are given as the source filed them. The calls are words filed in the database; no cut-off is given here.
How the values were obtained:
[1] = Plasma concentration in thyroidectomized rat at 37.5 mg/kg, ip measured after 6 hrs; format: ADME, organism-based; set-up: dose 37.5 mg/kg, route intraperitoneal
How it was run: (§1)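 Thyroidectomized rats were dosed intraperitoneally at 5, 20 or 37.5 mg/kg, with 4 rats per group. Vehicle was 4% DMSO, 15% PEG-400 and 81% of 30% HPBCD in phosphate buffer. Cardiac α-MHC hnRNA, in arbitrary units, and plasma concentration were measured 6 h after dosing. Comparators were untreated thyroidectomized rats and euthyroid rats.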

[2] = Plasma concentration in thyroidectomized rat at 5 mg/kg, ip measured after 6 hrs; format: ADME, organism-based; set-up: dose 5 mg/kg, route intraperitoneal; how it was run: as §1
hERG (KCNH2) = hERG (KCNH2) (Homo sapiens, UniProt Q12809); experiment: Inhibition of human ERG
How it was run: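 hERG channel blockade was expressed as an IC20.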

[3] = Volume of distribution at steady state in rat at 5 mg/kg, iv; format: ADME, organism-based; set-up: dose 5 mg/kg, route intravenous; conditions: in vivo, read-out: Vdss
How it was run: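 Rats, N = 3, dosed iv at 5 mg/kg in parallel with a 5 mg/kg oral suspension. Pharmacokinetic parameters are mean values with SD.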

[4] = Oral bioavailability in rat at 5 mg/kg; format: ADME, organism-based; conditions: in vivo
How it was run: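 Rat pharmacokinetics after a 5 mg/kg dose given iv, or given orally as a suspension. Values are means with SD from N = 3 rats.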

Mus musculus [5] = experiment: Antidyslipidemic activity in diet-induced obese C57Bl/6J mouse model assessed as reduction in cholesterol level at 0.3 to 10 mg/kg, po administered daily for 23 days; format: functional, organism-based
How it was run: (§2)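 C57Bl/6J mice aged six weeks were fed a high fat diet for 34 weeks. Body weight and food intake were monitored. BMD and body composition were assessed on day 22, and laboratory assessments were made at study end.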

Mus musculus [6] = experiment: Antidyslipidemic activity in diet-induced obese C57Bl/6J mouse model assessed as reduction in liver triglycerides at 0.3 to 10 mg/kg, po administered daily for 23 days; format: functional, organism-based; how it was run: as §2
Mus musculus [7] = experiment: Toxicity in diet-induced obese C57Bl/6J mouse model assessed as effect on bone mineral density at 0.3 to 10 mg/kg, po administered daily for 23 days; format: organism-based; set-up: dose 0.3-10 mg/kg, route oral; conditions: in vivo; how it was run: as §2
Oryctolagus cuniculus = organism: Oryctolagus cuniculus; experiment: Toxicity in hypercholesterolemic rabbit model assessed as effect on central thyroid axis; format: organism-based; conditions: in vivo
Mus musculus [8] = organism: Mus musculus; experiment: Antidyslipidemic activity in diet-induced obese C57Bl/6J mouse model assessed as lowering glucose level to near normal level; format: functional, organism-based
Homo sapiens [9] = experiment: Toxicity in healthy human with mildly elevated LDL-C level assessed as adverse events at 5 to 200 mg, po qd for 2 weeks by multiple ascending dose study; format: organism-based; conditions: in vivo, 336 h
How it was run: (§3)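 Multiple ascending dose study lasting 2 weeks, run after a single ascending dose study. Healthy subjects with LDL-C >110 mg/dL took oral doses once daily from 5 to 200 mg. Safety, thyroid axis measures (free T4, free T3, TSH), heart rate, QT and liver enzymes were monitored. Lipid changes were compared with placebo.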

Homo sapiens [10] = experiment: Toxicity in healthy human with mildly elevated LDL-C level assessed as central thyroid axis dysfunction at 5 to 200 mg, po qd for 2 weeks by multiple ascending dose study; format: organism-based; conditions: in vivo, 336 h; how it was run: as §3
Homo sapiens [11] = experiment: Toxicity in healthy human with mildly elevated LDL-C level assessed as effect on QT interval at 5 to 200 mg, po qd for 2 weeks by multiple ascending dose study; format: organism-based; conditions: in vivo, 336 h
How it was run: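 Multiple ascending dose study after single ascending dose study. Healthy subjects with LDL-C >110 mg/dL received once daily oral doses of 5 to 200 mg for 2 weeks. Safety and tolerability were assessed, covering QT interval, heart rate, vital signs and liver enzymes.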

[12] = Ratio of drug uptake in liver to plasma in diet-induced obese C57Bl/6J mouse model; format: ADME, tissue-based

hERG (KCNH2), sequence (Q12809 whole entry): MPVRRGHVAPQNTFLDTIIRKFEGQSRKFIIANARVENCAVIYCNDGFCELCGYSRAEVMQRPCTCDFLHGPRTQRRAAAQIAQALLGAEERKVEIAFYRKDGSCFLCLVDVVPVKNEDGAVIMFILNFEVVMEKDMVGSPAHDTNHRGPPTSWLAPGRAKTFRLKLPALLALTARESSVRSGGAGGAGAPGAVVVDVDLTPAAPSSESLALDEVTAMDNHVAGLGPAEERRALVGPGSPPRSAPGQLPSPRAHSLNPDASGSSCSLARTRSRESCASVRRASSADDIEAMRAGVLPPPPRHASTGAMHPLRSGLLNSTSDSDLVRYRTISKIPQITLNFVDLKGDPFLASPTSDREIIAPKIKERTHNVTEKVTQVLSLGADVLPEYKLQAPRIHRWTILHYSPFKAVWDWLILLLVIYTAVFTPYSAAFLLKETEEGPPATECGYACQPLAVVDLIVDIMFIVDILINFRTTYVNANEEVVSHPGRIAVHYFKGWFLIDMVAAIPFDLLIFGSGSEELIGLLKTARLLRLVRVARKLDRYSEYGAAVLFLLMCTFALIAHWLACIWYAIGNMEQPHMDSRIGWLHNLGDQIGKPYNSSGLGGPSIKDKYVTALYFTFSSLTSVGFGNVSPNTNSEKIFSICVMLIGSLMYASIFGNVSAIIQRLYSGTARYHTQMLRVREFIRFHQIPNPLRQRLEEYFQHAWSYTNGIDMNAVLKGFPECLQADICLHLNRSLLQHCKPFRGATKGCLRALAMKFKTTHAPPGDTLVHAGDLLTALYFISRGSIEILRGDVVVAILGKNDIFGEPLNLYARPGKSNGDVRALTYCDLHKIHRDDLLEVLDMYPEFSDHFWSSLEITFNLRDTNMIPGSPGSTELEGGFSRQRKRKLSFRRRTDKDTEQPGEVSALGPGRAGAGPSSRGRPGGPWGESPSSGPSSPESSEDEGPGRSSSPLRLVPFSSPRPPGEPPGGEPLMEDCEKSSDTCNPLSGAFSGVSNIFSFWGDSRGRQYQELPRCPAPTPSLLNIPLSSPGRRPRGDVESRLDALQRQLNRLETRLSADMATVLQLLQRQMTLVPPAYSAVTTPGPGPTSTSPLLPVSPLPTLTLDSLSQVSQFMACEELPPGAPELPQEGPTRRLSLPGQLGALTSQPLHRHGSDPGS

concentration at 6 h [1]: 94 µM | concentration at 6 h [2]: 15.4 µM | Vd [3]: 0.422 L/kg | bioavailability [4]: 45% | Kp [12]: 8
SMILES: CC(C)c1cc(Oc2c(Cl)cc(-n3nc(C#N)c(=O)[nH]c3=O)cc2Cl)n[nH]c1=O [RESMETIROM]
IC20 (hERG (KCNH2)): 30 µM | Activity (Mus musculus [5]): Active | Activity (Mus musculus [6]): Active | Activity (Mus musculus [7]): Non-toxic | Activity (Oryctolagus cuniculus): Non-toxic | Activity (Mus musculus [8]): Active | Activity (Homo sapiens [9]): Non-toxic | Activity (Homo sapiens [10]): Non-toxic | Activity (Homo sapiens [11]): Non-toxic
